We go through 34 molecules from ChEMBL document CHEMBL3244427, “Nonsteroidal antiinflammatory agents. 2. Derivatives/analogues of dibenz[b,e]oxepin-3-acetic acid” (J Med Chem, 1978).

One data set relates to Rattus norvegicus. Briefly: Antiinflammatory activity in po dosed Donryu rat assessed as inhibition of carrageenan-induced paw edema. The class given is functional. The conditions noted are these: read-out: ID50 (the source's name). Put shortly: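 Male Donryu rats weighing 130–160 g. Carrageenan was used to induce paw edema. ID50 was read from a regression line fitted by least squares, with 95% fiducial limits calculated by Filler's equation.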
On the technique in general: Carrageenan injected into the paw causes an acute inflammation.

The nature of data set [1]: Therapeutic index, ratio of UD50 for ulcerogenicity in po dosed Donryu rat assessed as gastric lesion to ID50 for antiinflammatory activity in po dosed Donryu rat assessed as inhibition of carrageenan-induced paw edema. The class given is organism-based, Stomach. The conditions noted are these: in vivo, read-out: TI.
A short description of data set [2]: Ulcerogenicity in po dosed Donryu rat assessed as gastric lesion. In kind it is toxicity, organism-based, Stomach. The conditions noted are these: in vivo, read-out: UD50 (the source's name). Put shortly:
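Male Donryu rats weighing 130–160 g. Gastric lesions were induced and then examined.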

Data set [3] in a line: Toxicity in po dosed Donryu rat assessed as mortality. In kind it is organism-based. The conditions noted are these: in vivo. Put shortly:
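Acute toxicity was tested in male Donryu rats weighing 130–160 g, with mortality as the end point.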

A short description of data set [4]: Therapeutic index, ratio of LD50 for po dosed Donryu rat assessed as mortality to ID50 for antiinflammatory activity in po dosed Donryu rat assessed as inhibition of carrageenan-induced paw edema. In kind it is organism-based. The conditions noted are these: in vivo, read-out: TI.

Some results are limits rather than exact numbers.

As to `O=C(O)Cc1ccc2c(c1)OCc1ccsc1C2=O`, the ED50 with Rattus norvegicus came to 61.3 µmol/kg. With `CC(CO)c1ccc2c(c1)OCc1ccccc1C2=O` (stereo unspecified), the ED50 with Rattus norvegicus amounted to 6 µmol/kg. Turning to `O=C(O)Cc1ccc2c(c1)OCc1ccccc1C2`, the ED50 in the data set on Rattus norvegicus was determined as 35 µmol/kg.

As to `O=C1c2ccccc2COc2cc(Cc3nnn[nH]3)ccc21`, in the data set with Rattus norvegicus, the ED50 is above 61.6 µmol/kg. The same measure, in the same setting: with `O=C(O)Cc1ccc2c(c1)SCc1ccsc1C2=O` the figure was above 62 µmol/kg; with `O=C1c2ccccc2COc2ccc(-c3nnn[nH]3)cc21`, above 64.7 µmol/kg.

For the molecule `CCN(CC)CCOC(=O)Cc1ccc2c(c1)C(=O)c1ccccc1CO2`, the ED50 in the data set with Rattus norvegicus worked out at 133 µmol/kg.

Regarding `O=C(O)Cc1ccc2c(c1)COc1ccccc1C2=O`, the ED50 with Rattus norvegicus was 131 µmol/kg.

For `O=C1c2ccccc2COc2ccc(Cc3nnn[nH]3)cc21`, the ED50 with Rattus norvegicus was above 61.6 µmol/kg. As usually defined, the LD50 is the dose at which mortality reaches 50%. As for `O=C(O)Cc1ccc2c(c1)OCc1ccccc1C2=O` [OXEPINAC], the selectivity ratio in data set [1] came to 21.6; in data set [4], 29.7. For the same molecule, the ED50 in the data set with Rattus norvegicus came out at 12.9 µmol/kg. Also, the TD50 in data set [2] came to 279 µmol/kg. Also, in data set [3], the LD50 is 383 µmol/kg.

Consider `CC(=O)/C=C/c1ccc2c(c1)C(=O)c1ccccc1CO2`, for which the ED50 with Rattus norvegicus is above 162 µmol/kg. As for `O=C(O)c1ccc2c(c1)C(=O)c1ccccc1CO2`, the ED50 in the data set on Rattus norvegicus was above 70.8 µmol/kg. Take `CC1(C)OCC(COC(=O)Cc2ccc3c(c2)OCc2ccccc2C3=O)O1` (stereo unspecified): the selectivity ratio in data set [1] came out at 5.6; in data set [4] it was 2.4. For the same molecule, the ED50 in the data set with Rattus norvegicus stood at 100 µmol/kg. Moreover, the TD50 in data set [2] came out at 559 µmol/kg. Besides, the LD50 in data set [3] worked out at 241 µmol/kg. As for `COc1ccc(C(=O)/C=C/c2ccc3c(c2)C(=O)c2ccccc2CO3)cc1`, the ED50 in the data set with Rattus norvegicus was above 122 µmol/kg.

On to `O=C(O)Cc1ccc2c(c1)C(=O)c1sccc1CS2`, for which, in the data set on Rattus norvegicus, the ED50 was above 62 µmol/kg. For the molecule `CC(C(=O)O)c1ccc2c(c1)OCc1ccccc1C2` (stereo unspecified), in the data set with Rattus norvegicus, the ED50 turned out to be 12.7 µmol/kg. On to `CCOC(=O)CNC(=O)Cc1ccc2c(c1)OCc1ccccc1C2=O`, for which the ED50 in the data set with Rattus norvegicus is above 50.9 µmol/kg. As to `O=C(O)Cc1ccc2c(c1)C(=O)c1ccccc1CO2` [ISOXEPAC], the ED50 in the data set with Rattus norvegicus amounted to 50 µmol/kg.

Regarding `CC(C(=O)O)c1ccc2c(c1)OCc1ccccc1C2=O` (stereo unspecified), the ED50 with Rattus norvegicus amounted to 2.7 µmol/kg. The same measure, in the same setting: then `O=C(O)Cc1ccc2c(c1)Cc1ccc(Cl)cc1CO2`, with above 62.3 µmol/kg; and `CC(CO)c1ccc2c(c1)C(=O)c1ccccc1CO2` (stereo unspecified), with 28.3 µmol/kg. The same measure, in the same setting: with `NC(=O)Cc1ccc2c(c1)C(=O)c1ccccc1CO2` the figure was above 67.4 µmol/kg.

`O=C(Cc1ccc2c(c1)OCc1ccccc1C2=O)OCC(O)CO` (stereo unspecified): the selectivity ratio was 8.1 in data set [1] and 9 in data set [4]. In addition, the ED50 in the data set with Rattus norvegicus came to 31 µmol/kg. In addition, the TD50 in data set [2] was found to be 252 µmol/kg. Besides, the LD50 in data set [3] was determined as 278 µmol/kg. As to `O=C(O)Cc1ccc2c(c1)OCc1ccccc1C2O` (stereo unspecified), the ED50 in the data set on Rattus norvegicus was above 66.6 µmol/kg. Take `CC(C(=O)O)c1ccc2c(c1)OCc1ccsc1C2=O` (stereo unspecified): the ED50 in the data set with Rattus norvegicus was found to be 43.7 µmol/kg. With `O=C(O)Cc1ccc2c(c1)Cc1ccccc1CO2`, in the data set with Rattus norvegicus, the ED50 was determined as 99.1 µmol/kg. Consider `CC(=O)CCc1ccc2c(c1)OCc1ccccc1C2=O`, for which, in the data set on Rattus norvegicus, the ED50 came out at 96.7 µmol/kg.

Turning to `O=C(O)Cc1ccc2c(c1)C(O)c1ccccc1CO2` (stereo unspecified), in the data set on Rattus norvegicus, the ED50 was above 66.6 µmol/kg. `O=C(O)Cc1ccc2c(c1)SCc1sccc1C2=O`: in the data set on Rattus norvegicus, the ED50 was found to be 40 µmol/kg. For `O=C(O)Cc1ccc2c(c1)C(=O)c1sccc1CO2`, the ED50 in the data set on Rattus norvegicus came out at 75.1 µmol/kg. For `O=C(O)c1ccc2c(c1)OCc1ccccc1C2=O`, the ED50 with Rattus norvegicus was above 70.8 µmol/kg.

With `CC(=O)/C=C/c1ccc2c(c1)OCc1ccccc1C2=O`, in the data set on Rattus norvegicus, the ED50 was above 162 µmol/kg. Consider `O=C1c2ccccc2COc2cc(-c3nnn[nH]3)ccc21`, for which the ED50 in the data set with Rattus norvegicus was above 64.7 µmol/kg.

`O=C(Cc1ccc2c(c1)OCc1ccccc1C2=O)Oc1ccc(C(=O)O)cc1`: the ED50 with Rattus norvegicus turned out to be 91.6 µmol/kg.
